71 compounds from ChEMBL document CHEMBL4513216, “Probing the Open Global Health Chemical Diversity Library for Multistage-Active Starting Points for Next-Generation Antimalarials” (ACS Infect Dis, 2020) can be followed below.

A short description of this data set: Toxicity liver stage against HepG2, at 10uM. It is filed as cell-based. Details: test concentration 10 uM, cell line HepG2-A16-CD81EGFP. To be noted: human, HepG2-A16-CD81EGFP cells; read-out: INHIBITION
The method, boiled down: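 Uninfected HepG2-A16-CD81EGFP cells, 3 × 10^3 per well, 1536-well, plated on prespotted compound at 10 μM final, parasite-free screening media added to match infected plates; puromycin 10 μM positive, DMSO 0.5% negative; run in parallel with 48 h PbLuc assay at 37 °C, 5% CO2; viability by CellTiter-Glo luminescence, normalized to controls.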

In the case of `COCC(=O)NCCc1ccc(Cl)s1`, the cytotoxicity at 10 µM was determined as 13.4%.

As to `CC(C)Cc1nnc2sc(-c3cc(C(C)C)n[nH]3)nn12`, the cytotoxicity at 10 µM was 8.08%.

As to `C[C@@H](CO)Nc1cc(-c2cn[nH]c2)ncn1`, the cytotoxicity at 10 µM was -10.6%.

On to `CN(C)C(=O)CN1C(=O)CCC12CCN(Cc1ccsc1)CC2`, for which the cytotoxicity at 10 µM was -3.13%.

On to `CN(Cc1ncnn1C)C(=O)CCCn1ccc2cc(Cl)ccc21`, for which the cytotoxicity at 10 µM amounted to 14.7%.

In the case of `CCCc1nc(N2CC[C@@H](c3ccc4c(c3)OCO4)[C@H](O)C2)no1`, the cytotoxicity at 10 µM is -9.87%.

Take `O=C1NC[C@@]2(C(=O)O)CN(Cc3ccc(Oc4ccccc4)cc3)C[C@@H]12`: the cytotoxicity at 10 µM is -8.39%.

For `Cc1ncc2c(n1)CCN(C(C(N)=O)c1ccccc1)C2` (stereo unspecified), the cytotoxicity at 10 µM is -2.62%.

`CNC(=O)C1CCN(C(=O)c2cccn2Cc2cccs2)CC1`: the cytotoxicity at 10 µM was -3.74%.

In the case of `COc1ccc(C(=O)N2CCCC(NC(=O)C(C)C)C2)c(O)c1` (stereo unspecified), the cytotoxicity at 10 µM is 0.301%.

As for `CC(C)c1noc(CN(Cc2cccs2)C2CC2)n1`, the cytotoxicity at 10 µM is -9.15%.

For the compound `Cc1ccsc1-c1nccn1CCS(C)(=O)=O`, the cytotoxicity at 10 µM was 3.03%.

Turning to `COc1cc(F)cc2sc(NC(=O)COCC3CCCO3)nc12` (stereo unspecified), the cytotoxicity at 10 µM was -5.07%.

On to `Cc1nnc(N2CCCC3(CN(Cc4cccnc4)CCO3)C2)o1` (stereo unspecified), for which the cytotoxicity at 10 µM was 4.96%.

For the compound `CC(C)(C)CC(=O)Nc1ncn(CC(=O)NCc2ccccc2)n1`, the cytotoxicity at 10 µM was -3.38%.

Turning to `Fc1cccc(CNc2cncc(-n3cccn3)n2)c1`, the cytotoxicity at 10 µM is 0.959%.

`COc1cc2nc3n(c(=O)c2cc1OC)CCN(C(=O)C1CCC1)CC3`: the cytotoxicity at 10 µM is -8.8%.

For `O=S(=O)(c1ccc(-c2cnco2)cc1)N1CCC2(CCCNC2)C1` (stereo unspecified), the cytotoxicity at 10 µM was -27.3%.

For `CCNC(=O)CN1CCCC(c2ccc(C(=O)O)cc2)C1` (stereo unspecified), the cytotoxicity at 10 µM was 8.57%.

Consider `CCCS(=O)(=O)N1C[C@@H]2COC[C@]2(CN2CCOCC2)C1`, for which the cytotoxicity at 10 µM was 1.86%.

Take `Cc1cc(C(=O)N2CCCC2c2noc(C)n2)[nH]n1` (stereo unspecified): the cytotoxicity at 10 µM is -18.7%.

For the compound `CC[C@H]1CN(C(=O)c2ccc(-n3cnnc3)nc2)CC[C@@]1(C)O`, the cytotoxicity at 10 µM was -11.9%.

For `COc1ccc(Br)cc1CN(C)C(C)c1nc(C)no1` (stereo unspecified), the cytotoxicity at 10 µM was -4.02%.

Consider `CCOC(=O)N1CCN(C(=O)c2cc(-c3ccc(Cl)cc3Cl)on2)CC1`, for which the cytotoxicity at 10 µM was determined as 2.42%.

For the compound `Cc1cc(C(N)=O)c(N2C[C@@H](C)[C@@](C)(O)C2)nc1C`, the cytotoxicity at 10 µM was -9.14%.

With `CCN(CC)CCC(=O)N1CCc2c(nc(N(C)C)nc2N(C)C)C1`, the cytotoxicity at 10 µM is -14.4%.

As to `CC(=O)c1cccc(OCCCC(=O)N(C)CC(N)=O)c1`, the cytotoxicity at 10 µM is 17.3%.

Consider `Cc1ccc2c(n1)N(C)CCN(C(=O)C1CC1)C2`, for which the cytotoxicity at 10 µM is -2.15%.

Consider `CC(C)(C)c1cc(=O)n2c(n1)SCC(C(=O)NCc1ccccn1)C2` (stereo unspecified), for which the cytotoxicity at 10 µM was -6.88%.

Regarding `CCNC(=O)NC(=O)CN1CCOC(c2ccccc2Cl)C1` (stereo unspecified), the cytotoxicity at 10 µM was 6.58%.

Take `COc1cccc(CN2CCCCCC2c2cccc(C)c2)c1O` (stereo unspecified): the cytotoxicity at 10 µM was determined as 7.6%.

With `O=C(O)[C@]12CCCN(Cc3ccsc3)C[C@H]1CN(c1ccccn1)C2`, the cytotoxicity at 10 µM is -139%.

As to `CNS(=O)(=O)c1cccc(C(C)NCc2ccco2)c1` (stereo unspecified), the cytotoxicity at 10 µM was found to be 4.61%.

Consider `Cc1[nH]nc(CCC(=O)N2CCc3c(nc[nH]c3=O)C2)c1C`, for which the cytotoxicity at 10 µM is 3.63%.

Regarding `Cc1ccc(CN(Cc2ccccn2)C(=O)[C@H]2CC[C@@H](N)C2)s1`, the cytotoxicity at 10 µM was -0.327%.

In the case of `O=C(CC1CC1)N[C@@H]1CN(Cc2ccccn2)C[C@@H]2CCCO[C@@H]21`, the cytotoxicity at 10 µM amounted to 6.09%.

In the case of `COC(=O)c1ccc(CN(C(C)C)C(C)C)o1`, the cytotoxicity at 10 µM worked out at 2.21%.

On to `CC(=O)N1CCCC1c1nc(C)cc(-c2ccc(F)cc2)n1` (stereo unspecified), for which the cytotoxicity at 10 µM was 9.88%.

Take `O=C(C1CCCCC1)N1CCN(Cc2nc(-c3ccco3)no2)CC1`: the cytotoxicity at 10 µM was -1.01%.

`CN(C(=O)CN1CCCC1=O)C1CCCN(C2Cc3ccccc3C2)C1` (stereo unspecified): the cytotoxicity at 10 µM worked out at 0.024%.

For `c1ccc(COCC2CN(Cc3ccsc3)Cc3nccn3C2)nc1` (stereo unspecified), the cytotoxicity at 10 µM was -69.6%.

For `Cc1nc(C2CCNCC2)cc(N(C)Cc2cc3cc(F)ccc3[nH]2)n1`, the cytotoxicity at 10 µM is -10.7%.

With `Cc1c[nH]c(C2CCCN(C(=O)CCc3c(C)n[nH]c3C)C2)n1` (stereo unspecified), the cytotoxicity at 10 µM is 4.88%.

Take `NS(=O)(=O)c1ccc(NC(=O)CSc2ccc3c(c2)CCC3)cc1`: the cytotoxicity at 10 µM is -9.06%.

Consider `Cc1noc2nc(C3CCN(CC4CCCCC4)CC3)cc(C(F)F)c12`, for which the cytotoxicity at 10 µM is -0.335%.

In the case of `COC(=O)C(c1cc(F)ccc1F)N(C)C(=O)c1ccccn1` (stereo unspecified), the cytotoxicity at 10 µM was -2.72%.

On to `O=C(c1cccn1Cc1cccs1)N1CCCC1Cn1cccn1` (stereo unspecified), for which the cytotoxicity at 10 µM was -7.52%.

As to `CNC(=O)C1CCCCN1C(=O)CCn1cnc2sccc2c1=O` (stereo unspecified), the cytotoxicity at 10 µM was -7.18%.

In the case of `Cc1cnn(CCNCc2csc(-c3ccc4c(c3)OCO4)n2)c1`, the cytotoxicity at 10 µM is -6.41%.

Take `c1ccc(OCc2n[nH]c3c2CN(CC2CC2)C3)nc1`: the cytotoxicity at 10 µM came out at 7.49%.

Regarding `COc1ccc(-c2cnc(N)nc2C2CCCNC2)cc1` (stereo unspecified), the cytotoxicity at 10 µM is -1.51%.

Take `CCC(CC)C(CNC(=O)Nc1cnn(CCOC)c1)N(C)C` (stereo unspecified): the cytotoxicity at 10 µM is -6.87%.

In the case of `O=C(NCC(O)(c1ccco1)C1CC1)c1c(F)cccc1Cl` (stereo unspecified), the cytotoxicity at 10 µM is -2.69%.

`COC(=O)c1cccc(C(=O)N2CCN(c3ccccc3F)CC2)n1`: the cytotoxicity at 10 µM was -10.9%.

For `O=C(Cn1cc(NC(=O)c2ccc(F)cc2F)cn1)NC1CCCC1`, the cytotoxicity at 10 µM is -0.561%.

`COc1ccc2c(c1)OCC(CNC(=O)c1ccc3[nH]nnc3c1)C2` (stereo unspecified): the cytotoxicity at 10 µM is -7.72%.

As for `O=C1N(Cc2cccc(F)c2F)CCCC1(O)CNCc1ccccc1` (stereo unspecified), the cytotoxicity at 10 µM is -9.45%.

Turning to `O=C(NCc1cc[nH]n1)NCC(O)c1ccc(F)c(F)c1` (stereo unspecified), the cytotoxicity at 10 µM is -21%.

Take `COc1c(CNC2CCSc3ccc(F)cc32)c(C)nn1C` (stereo unspecified): the cytotoxicity at 10 µM turned out to be 32.8%.

Take `Cc1nc(C2CCN(C(=O)COC(C)C)CC2)cc(N2CCOCC2)n1`: the cytotoxicity at 10 µM was -8.8%.

In the case of `Cc1oc(C)c(C(=O)N2CCCN(c3nccs3)CC2)c1C`, the cytotoxicity at 10 µM was 1.53%.

For the compound `c1ccc(CCN2CCOC(Cn3cccn3)C2)nc1` (stereo unspecified), the cytotoxicity at 10 µM was -4.48%.

`Cc1ccc2nc(CN(Cc3ccc(C#N)cc3)C(C)C)cc(=O)n2c1`: the cytotoxicity at 10 µM is 21.1%.

As for `Cc1[nH]ccc1C(=O)NCC1CC(=O)N(CCc2ccccc2)C1` (stereo unspecified), the cytotoxicity at 10 µM is -1.92%.

Consider `CCN(CC)CC(=O)NCCc1csc(N2CCCC2)n1`, for which the cytotoxicity at 10 µM was determined as 8.55%.

On to `CC(C1CCN(Cc2ccc(OC(F)F)cc2)CC1)N1CCOCC1` (stereo unspecified), for which the cytotoxicity at 10 µM was -2.38%.

With `CCS(=O)(=O)CCN1CCN(C(C)c2cccnc2)CC1` (stereo unspecified), the cytotoxicity at 10 µM is 8.65%.

As for `COCCC(=O)NCc1ccc(-c2ncncc2C(=O)N(C)C)cc1`, the cytotoxicity at 10 µM was 4.45%.

Consider `Fc1cccc(-c2nc(CN3CCOC(Cn4cncn4)C3)co2)c1` (stereo unspecified), for which the cytotoxicity at 10 µM is -11.4%.

Consider `Cc1cnn(-c2ccc(C(=O)N3CCCC(n4ccnc4C)C3)cc2)c1` (stereo unspecified), for which the cytotoxicity at 10 µM was -9.99%.

As to `Cc1ccc(CN2CCCn3c(nc(Cn4ccnc4)cc3=O)C2)o1`, the cytotoxicity at 10 µM is 5.89%.
